Assay results gathered from unrelated publications.
Read-out: metabolic stability
Host: human

CC[C@@H]1C=CC(=O)O[C@@H]1C[C@@H](O)[C@H](C)[C@H](OC)[C@@H](C)Cc1ccccc1  half-life (liver microsomes): 5.4 min
Cc1cccc(-n2ncc(Cl)c(Cl)c2=O)c1  half-life (liver microsomes): 6.6 min
C/C=C/C[C@H](C)[C@@H](OC)[C@@H](C)[C@H](O)C[C@H]1OC(=O)C=C[C@H]1CC  half-life (liver microsomes): 6.7 min
O=C1CCN(C(=O)Nc2ccc(F)c(Cl)c2)[C@H]2CCCC[C@@H]12 (relative stereo)  half-life (liver microsomes): > 56 min
O=C(OC(C(F)(F)F)C(F)(F)F)N1Cc2ccc(OCCN3CCOCC3)cc2C1  half-life (liver microsomes): 40 min
O=C(O)Cc1ccccc1Nc1c(Cl)cccc1Cl  half-life (hepatocytes; 1 µM): 18.4 min
CC(C)NCC(O)COc1cccc2ccccc12 (stereo not drawn)  half-life (liver microsomes; 1 µM): 57.8 min
CCS(=O)(=O)Nc1ccc(OCCOCCOCCOCCOc2ccc(NS(=O)(=O)CC)cc2-c2cn(C)c(=O)c3ccccc23)c(-c2cn(C)c(=O)c3ccccc23)c1  half-life (liver microsomes): < 2.3 min
O=C(CC1Cc2ccccc2C1)N[C@H](CN1CCCC1)[C@H](O)c1ccc2c(c1)OCCO2  half-life (liver microsomes): 28 min
NCc1ccccc1  half-life (hepatocytes; 5 µM): 76.3 min
CCCN(C)Cc1cc(-c2[nH]c3cccc(F)c3c(=O)c2C)ccc1Cc1ccc(OC(F)(F)F)cc1  half-life (liver microsomes): 1.67 min
CC[C@@H]1C=CC(=O)O[C@@H]1C[C@@H](O)[C@H](C)[C@H](OC)[C@@H](C)Cc1ccc(F)cc1  half-life (liver microsomes): 3.3 min
COc1ccc2cc(C(=O)Nc3ccc4c(c3)CN(C3CCC(=O)NC3=O)C4=O)ccc2c1 (stereo not drawn)  half-life (liver microsomes; 2 µM, 1 h): 3.8 min
CCOC(=O)NS(=O)(=O)c1sc(CC(C)C)cc1-c1ccc2c(c1)CN(C(C)=O)C2  half-life (liver microsomes; 1 µM, pH 7.4): 7.8 min
COc1ccc(-c2ocnc2C(=O)NCCCn2cncn2)cc1Cl  half-life (liver microsomes): 78.7 min
O=C(N[C@H](Cc1c[nH]c2ccccc12)C(=O)Nc1ccncc1)c1ccc(-c2cc(F)ccc2F)cc1F  half-life (liver microsomes): 17 min
O=S(=O)(Nc1cccc(-c2nnn[nH]2)c1)c1cc(Cl)c(Cl)cc1Cl  half-life (liver microsomes): 88 min
O=C(N[C@H](Cc1c[nH]c2ccccc12)C(=O)Nc1ccncc1)c1ccc(-c2cccc(F)c2)cc1F  half-life (liver microsomes): 18 min
CCCCOC(=O)NS(=O)(=O)c1sc(CC(C)C)cc1-c1ccc2c(c1)CCN(C(C)=O)C2  half-life (liver microsomes; 1 µM, pH 7.4): 8.7 min
CCN(CC)S(=O)(=O)c1ccc(S(=O)(=O)N2CCC[C@@H](C(=O)N3CCC(F)(F)CC3)C2)cc1  half-life (liver microsomes; 1.05 µM): 2.7 min
O=S(=O)(Nc1cccc(-c2nnn[nH]2)c1)c1ccc(Cl)c2nonc12  half-life (liver microsomes): 200 min
CN1CCN(C(c2ccccc2)c2ccc(Cl)cc2)CC1 (racemic)  half-life (liver microsomes): > 100 min
CCCCOC(=O)NS(=O)(=O)c1sc(CC(C)C)cc1-c1ccc2c(c1)CN(C(C)=O)C2  half-life (liver microsomes; 1 µM, pH 7.4): 2.4 min
CCOc1ccc2ccc(=O)oc2c1  half-life (liver microsomes; 1 µM, pH 7.4): 10 min
CCOC(=O)NS(=O)(=O)c1sc(CC(C)C)cc1-c1ccc2c(c1)CN(C)C(=O)C2  half-life (liver microsomes; 1 µM, pH 7.4): 7.8 min
COc1ccc2nc3cc(Cl)ccc3c(Nc3cc(CN4CCCC4)c(O)c(CN4CCCC4)c3)c2n1  half-life (hepatocytes; 1 µM): 468 min
CCN(CC)CCNC(=O)c1c(C)[nH]c(/C=C2\C(=O)Nc3ccc(F)cc32)c1C  half-life (liver microsomes; 1 µM, pH 7.4): 37.4 min
